Laboratory results reported in ChEMBL document CHEMBL1148398, “Design, synthesis, and biological evaluation of thio-containing compounds with serum HDL-cholesterol-elevating properties” (2004).

Legend:
Format in all cases: functional
Cricetinae gen. sp. [1] = assay: Percent change in very low-density lipoprotein cholesterol following oral administration of compound in hypercholesterolemic hamsters at 100 mg/kg/day for 14 days
How it was run: (§1)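 Male Syrian Golden hamsters pre-fed chow plus 0.25% cholesterol for 2 weeks and kept on it. Dosed 100 mg/kg/day by oral gavage in 2% Tween 80/saline for 14 days. Serum total cholesterol and glycerol-blanked triglycerides read enzymatically; lipoproteins separated by FPLC with cholesterol measured in each fraction. % change versus vehicle controls; six per group, p < 0.05.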

Rattus norvegicus [2] = assay: Percent change in triglycerides following oral administration of compound in normal chow-fed rats at 100 mg/kg/day for 4 days
How it was run: (§2)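 Chow-fed male Sprague–Dawley CD rats, 60–80 g, gavaged 100 mg/kg/day for 4 days in 1.3% Tween 80/0.25% CMC. Fasted overnight, bled 24 h after the last dose. Total cholesterol and glycerol-blanked triglycerides read enzymatically; lipoproteins by FPLC with cholesterol per fraction. % change versus control; six per group, p < 0.05.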

Rattus norvegicus [3] = assay: Percent change in total plasma cholesterol in hypercholesterolemic rats dosed at 100 mg/kg/day for 8 days
Rattus norvegicus [4] = assay: Percent change in low-density lipoprotein cholesterol following oral administration of compound in normal chow-fed rats at 100 mg/kg/day for 4 days; how it was run: as §2
Rattus norvegicus [5] = assay: Percent change in high-density lipoprotein cholesterol following oral administration of compound in normal chow-fed rats at 100 mg/kg/day for 4 days; how it was run: as §2
Cricetinae gen. sp. [6] = assay: Percent change in low-density lipoprotein cholesterol following oral administration of compound in hypercholesterolemic hamsters at 100 mg/kg/day for 14 days; how it was run: as §1
Cricetinae gen. sp. [7] = assay: Percent change in total plasma cholesterol following oral administration of compound in hypercholesterolemic hamsters at 100 mg/kg/day for 14 days; how it was run: as §1
Cricetinae gen. sp. [8] = assay: Percent change in triglycerides following oral administration of compound in hypercholesterolemic hamsters at 100 mg/kg/day for 14 days; how it was run: as §1
Rattus norvegicus [9] = assay: Percent change in triglycerides in hypercholesterolemic rats at a dose of 100 mg/kg/day for 8 days
Cricetinae gen. sp. [10] = assay: Percent change in high-density lipoprotein cholesterol following oral administration of compound in hypercholesterolemic hamsters at 100 mg/kg/day for 14 days; how it was run: as §1
Rattus norvegicus [11] = assay: Percent change in very low-density lipoprotein cholesterol following oral administration of compound in normal chow-fed rats at 100 mg/kg/day for 4 days; how it was run: as §2
Rattus norvegicus [12] = assay: Percent change in high-density lipoprotein cholesterol in hypercholesterolemic rats dosed at 100 mg/kg/day for 8 days
Rattus norvegicus [13] = assay: Percent change in total plasma cholesterol following oral administration of compound in normal chow-fed rats at 100 mg/kg/day for 4 days; how it was run: as §2

| SMILES | Change (Cricetinae gen. sp. [1]) [%] | Change (Rattus norvegicus [2]) [%] | Change (Rattus norvegicus [3]) [%] | Change (Rattus norvegicus [4]) [%] | Change (Rattus norvegicus [5]) [%] | Change (Cricetinae gen. sp. [6]) [%] | Change (Cricetinae gen. sp. [7]) [%] | Change (Cricetinae gen. sp. [8]) [%] | Change (Rattus norvegicus [9]) [%] | Change (Cricetinae gen. sp. [10]) [%] | Change (Rattus norvegicus [11]) [%] | Change (Rattus norvegicus [12]) [%] | Change (Rattus norvegicus [13]) [%] |
| --- | --- | --- | --- | --- | --- | --- | --- | --- | --- | --- | --- | --- | --- |
| CCN1CC(=O)N(c2ccccc2C(C)C)C1=S | -4.5 | -27.5 | 71 | 24.6 | 90.6 | -41 | -5.9 | -10.1 | 10 | 19.5 | 73.7 | 201 | 111.4 |
| CCN1CC(=O)N(c2ccc(C)cc2C)C1=S | 14.5 | -35.4 | 25 | 8.3 | 61.2 | -11.6 | 10.7 | 9.6 | -34 | 33.3 | 15.6 | 83 | 55.5 |
| CCN1CCC(=O)N(c2c(C)cccc2C)C1=S | 22.7 | -11.4 | 11 | 0 | 97.4 | 24 | -3 | 8.6 | -12 | 0.7 | -5.2 | 184 | 70.4 |
| Cc1cccc(C)c1N1C(=O)CN(C(C)C)C1=S | 8.9 | -42.9 | -25 | -5.8 | 71.2 | 17.2 | -3.1 | -7.3 | -43 | 1.7 | -10.5 | 146 | 56.1 |
| CCN1C(=S)N(c2cc(Cl)ccc2C)C(=O)C1OC (stereo not drawn) | -35.8 | -10.6 | 6 | 11.9 | 91.6 | -19 | 3.8 | -36.4 | -33 | 57.4 | 83.6 | 140 | 102.3 |
| CCN1CCC(=O)N(c2ccc(Cl)cc2C)C1=S | 6.3 | -53.1 | 40 | 38.9 | 75.5 | -26.8 | 2 | -30.7 | -16 | 47.8 | -15 | 126 | 80.7 |
| CCN1CC(=O)N(c2c(C)cccc2Cl)C1=S | -74.4 | -57.1 | -34 | -35 | 62.9 | -39.1 | -32.2 | -77.1 | -20 | 13.8 | 41.4 | 222 | 79.8 |
| CCN1CC(=O)N(c2cccc(Cl)c2Cl)C1=S | -5.9 | 18.3 | 11 | 20.4 | 85.3 | -8.1 | -8 | -12.3 | -23 | 0 | 57.9 | 98 | 89.6 |
| Cc1cccc(Cl)c1N1C(=O)CON(C)C1=S | 5.2 | -61.5 | -2.7 | 11.7 | 52.8 | -22.4 | -21.4 | 38.6 | -30 | -28.1 | 80.8 | 100 | 40.4 |
| COc1ccc(Cl)cc1N1C(=O)CON(C)C1=S | -32.6 | -7.4 | 44 | 8.6 | 71.3 | -20.2 | -7.9 | -26.5 | 7 | 23.5 | 25 | 78 | 67.7 |
| Cc1ccc(C)c(N2C(=O)CON(C)C2=S)c1 | -25.5 | -31.6 | 28 | 9.1 | 87.2 | -40.1 | -13.8 | -23.8 | 26 | 48.3 | 61.5 | 72 | 75.2 |
